# From PubChem
# AHR act = activators of human aryl hydrocarbon receptor | AHR-responsive luciferase reporter cells, luminescence | activation, % at 5 µM | 320,000 compounds, 2.5% hits; in the data active = activation above about 47%;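 note: 0% = vehicle wells and 100% = reference agonist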
# Target sequence (P35869 whole entry, looked up): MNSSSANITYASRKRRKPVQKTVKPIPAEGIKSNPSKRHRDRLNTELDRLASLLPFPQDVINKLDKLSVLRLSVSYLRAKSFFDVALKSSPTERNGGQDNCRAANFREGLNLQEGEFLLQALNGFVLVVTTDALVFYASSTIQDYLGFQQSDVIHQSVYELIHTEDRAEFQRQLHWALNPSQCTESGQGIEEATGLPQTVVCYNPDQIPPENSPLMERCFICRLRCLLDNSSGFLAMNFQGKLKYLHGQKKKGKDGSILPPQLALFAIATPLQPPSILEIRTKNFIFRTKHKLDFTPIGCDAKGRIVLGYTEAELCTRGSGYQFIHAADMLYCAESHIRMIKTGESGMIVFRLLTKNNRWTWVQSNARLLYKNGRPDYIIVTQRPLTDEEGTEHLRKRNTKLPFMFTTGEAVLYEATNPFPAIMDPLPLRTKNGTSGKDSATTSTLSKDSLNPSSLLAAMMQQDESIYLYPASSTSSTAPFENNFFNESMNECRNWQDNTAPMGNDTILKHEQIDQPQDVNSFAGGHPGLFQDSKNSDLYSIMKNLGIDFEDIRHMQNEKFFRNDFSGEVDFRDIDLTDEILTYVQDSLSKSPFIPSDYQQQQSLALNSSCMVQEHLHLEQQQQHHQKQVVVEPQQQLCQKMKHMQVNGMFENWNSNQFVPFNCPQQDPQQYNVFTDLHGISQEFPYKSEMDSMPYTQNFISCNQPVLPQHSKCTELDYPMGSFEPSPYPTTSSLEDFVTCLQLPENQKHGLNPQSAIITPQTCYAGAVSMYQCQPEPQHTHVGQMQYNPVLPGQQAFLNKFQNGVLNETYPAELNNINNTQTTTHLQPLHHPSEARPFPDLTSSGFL
# SR-BI DiI inh = inhibitors of mouse SR-BI mediated HDL lipid uptake | Q61009 | ldlA[mSR-BI] CHO cells, DiI-HDL uptake fluorescence, 3 h | inhibition, % at 12.5 µM | 320,000 compounds, 0.96% hits;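 active = mean replicate inhibition of at least 70% and a set share of replicates each scoring 70 or more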;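 note: 0% = median of neutral control wells and 100% = median of positive control wells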
# SR-BI uptake up = enhances SR-BI lipid uptake from DiI-HDL | CHO ldlA[mSR-BI] cells, DiI-HDL uptake fluorescence, 3 h; 100 = double the neutral-control signal | activation, % at 12.5 µM | 320,000 compounds, 0.096% hits | AID 504775;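 active = mean replicate activation of at least 60% and every replicate at or above 60%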;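 note: 0% = median plate neutral-control signal and 100% = twice that signal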
#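 Material: SR-BI-overexpressing, LDLR-lacking CHO cells; schedule: compound exposure 3 h, 37 °C; reagent: DiI-labelled HDL at 10 µg/mL final; technique: bottom-read fluorescence, 550/595 nm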
# SMARCA2 act = SMARCA2 function activation, primary screen | AID 652017 | MG213 cells, MMTV-luciferase reporter, dexamethasone, overnight | activation, % at 9.1 µM | 370,000 compounds, 1% hits; in the data active = activation above about 7.8%;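 note: 0% = vehicle wells and 100% = reference activator wells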
# Hep lipid drop = hepatic lipid droplet formation modulation. AML12 mouse hepatocytes, oleate lipid droplets, BODIPY imaging. inhibition, % at 6.5 µM. 240,000 compounds, 0.4% hits;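 active = lipid droplet intensity inhibited by at least 50%, with more than 500 cells counted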
#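 Assay system: AML12 mouse liver cells | Compound dosing: One dose, 6.5 µM compound | Read-out basis: Droplet intensity reduction, % inhibition | Measured by: Fluorescence imaging, 20x objective, two fields per well | Schedule: Overnight treatment with compound plus oleate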
# CR mimetic SO = yeast age-related superoxide inhibition as caloric restriction mimetic | S. cerevisiae aged cells, superoxide DHE fluorescence; hits give low values | superoxide response (% of plate mean), % at 10 µM | 330,000 compounds, 0.18% hits | AID 2690;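 active = superoxide response under a set limit, about three screen SD below normal, cut at about 65% in these data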;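 note: yeast aged for seven days with compound at 30 °C before DHE staining; 100% = average MFI of all compound-treated wells on the plate with controls excluded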
# The depositor's hits bear a star; x = not tested or not shown. This is a sample that favours compounds with a hit; in the whole collection about 4.3% have one here.
SMILES,AHR act,SR-BI DiI inh,SR-BI uptake up,SMARCA2 act,Hep lipid drop,CR mimetic SO
COc1cccc(NC2SC(=O)N(c3ccccc3)C2=O)c1 (configuration not stated),3,-9,9,8.0*,5,96
Brc1cc2[nH]cnc2c2ccccc12,63*,6,-6,-2,-18,103
CCCNc1nc(C)nc2c1cnn2CCc1ccccc1,68*,-19,19,5,x,86
O=c1c2ccccc2n(Cc2ccno2)n1[C@@H](Cc1ccccc1)Cn1cc(C2CCCC2)nn1,x,x,x,-3,x,x
COc1cc(OC)cc(-c2cc(NC(C)=O)n[nH]2)c1,46,0,0,1,16,100
COC(=O)c1ccccc1NC(=O)c1cc2sccc2n1C,65*,20,-20,-1,9,67
C[C@H]1[C@@H](c2ccccc2)Oc2c(Cl)cccc2S(=O)(=O)N1C,x,x,x,-4,x,x
O=C(NC1CCCCN(Cc2ccc(Cl)cc2)C1=O)c1ccccc1-c1ccc(Cl)c(Cl)c1 (configuration not stated),x,x,x,0,x,x
C=CCN1C(=O)[C@H](CC(=O)NCC2CCCCC2)[C@@]2(C(=O)OCC)CCCC=C12,x,x,x,-3,x,x
Cc1csc(NC(=O)c2sccc2C)n1,6,13,-13,4,-3,91
Cc1cc(C(F)(F)F)c(C#N)c(SCC(=O)Nc2nc3ccccc3s2)n1,57*,x,x,-7,0,99
COc1ccc(CN=Cc2[nH]c3ccc(Br)c(Cl)c3c2O)cc1,57*,0,0,4,-3,95
OC1OC2COC(c3ccccc3)OC2C(O)C1O (configuration not stated),x,x,x,2,x,x
CCOC(=O)C(NC(=O)c1cccc(Cl)c1)(OCc1ccc(F)cc1)C(F)(F)F (configuration not stated),1,-14,14,-3,64*,98
NC(=O)NCCC1=CCCCC1,0,-93,93*,-1,1,104
COCCCNc1nc(N)c([N+](=O)[O-])c(Nc2ccccc2OC)n1,56*,0,0,1,7,97
Cc1cc2cc(CNC(=O)NC3CCCCC3)ccc2[nH]1,57*,-25,25,2,-4,86
COc1cc(NC(=O)c2ccccc2F)c(OC)cc1NC(=O)CN1CCCCC1,44,40,-40,-6,6,96
CCc1ccc(OCC(=O)N/N=C2\CC(=O)c3ccccc32)cc1,62*,-14,14,x,-26,96
Cc1ccc2c(C)c(C(=O)Nc3nnc(C)s3)oc2c1,14,-10,10,-1,x,104
Cc1ccc(CN2CC(C(=O)Nc3ccncc3)CC2=O)cc1 (configuration not stated),3,-20,20,-3,5,127
COc1cccc(COc2ccccc2C2Nc3ccc(Br)cc3C(=O)N2NC(=O)c2ccncc2)c1 (configuration not stated),52*,10,-10,0,x,93
N#C/C(=C\c1ccc(OC(=O)c2ccc(Cl)s2)cc1)c1nc2ccccc2[nH]1,49*,-15,15,-4,6,101
CC1(C)CC(=O)c2c(O)cc(OCC(=O)N3CCN(c4ccc(F)cc4)CC3)cc2O1,2,80*,-80,-4,-18,106
COc1ccc(C(=O)Nc2nc(CC(=O)NCCc3ccccc3)cs2)cc1,48*,42,-42,0,x,114
SMILES,AHR act,SR-BI DiI inh,SR-BI uptake up,SMARCA2 act,Hep lipid drop,CR mimetic SO
Cc1cc(C)cc(NC(=S)NCc2ccc3[nH]c4c(c3c2)CCCC4)c1,22,28,-28,-1,-1,101
COC(=O)[C@H](Cc1ccccc1)N1CC(N2CCCC2)CS1(=O)=O (some centres not stated),x,x,x,2,x,x
CN(C(=O)CNC(=O)c1ccccc1OCC(=O)Nc1ccc(Br)cc1)c1ccccc1,x,x,x,0,x,x
CC1CCN(c2nc(-c3cccnc3)nc3scc(-c4ccccc4)c23)CC1,15,40,-40,2,-100,77
S=C(Nc1ccc(I)cc1)OC1CCC12CCC(c1ccccc1)CC2 (configuration not stated),x,x,x,-1,x,x
O=C(O)Cn1c(SCc2ccccc2)nc2ccccc21,0,-14,14,-3,3,120
COC[C@@H](O)[C@H]1OCc2cc(OC)ccc2[C@@H]1/C=C/c1ccccc1,x,x,x,-2,x,x
Cc1ccc(NC2=NC3(CCCC3)N=C(N)N2)c(C)c1,17,2,-2,7,0,62*
COC(=O)c1ccc2nc(-c3ccco3)c(Cc3ccsc3)n2c1,x,x,x,-4,x,x
CCc1cc2c(=O)c(-c3ccc4c(c3)OCO4)coc2c(CN(C)C)c1O,4,79*,-79,-1,-3,93
Cc1ccc2oc(-c3ccccc3)nc2c1,2,-27,27,5,10,99
CCc1ccccc1NC(=O)NCc1ccc2c(c1)OCO2,68*,-2,2,-1,-4,102
Oc1ccc(C[C@H]2CNC(=S)N2CC2CCCN2C[C@H](Cc2ccc(O)cc2)N2C[C@H](Cc3ccccc3)N(CC3CCCCCC3)C2=S)cc1 (some centres not stated),x,-68,68*,1,x,x
CC(C)N=C(Nc1ccc(Cl)cc1)c1cccnc1,79*,-10,10,-5,x,111
COc1cc(NC(=O)c2ccc(F)cc2)ccc1NC(=O)c1cc2ccccc2o1,-1,48,-48,-2,0,103
O=C(CSc1nc2sc3c(c2c(=O)n1-c1ccc(Cl)cc1)CCCC3)c1ccccc1Cl,x,x,x,-3,x,x
Cc1cc(C)n(-c2ccc(C(=O)Nc3cccc([N+](=O)[O-])c3)cc2)n1,-15,80*,-80,0,3,114
Cc1cccc(NC(=S)N=Nc2c(O)n(CN3CCOCC3)c3ccccc23)c1C,55*,2,-2,0,-2,111
CC1=CCC2C(=O)N(c3cccc(C(=O)Nc4ccc(Cl)cc4)c3)C(=O)C2C1 (configuration not stated),69*,57,-57,-4,-10,92
Cc1onc(-c2ccc(Cl)cc2)c1-c1ccn(S(=O)(=O)c2ccccc2Cl)n1,x,x,x,-1,x,x
O=C(COC(=O)Cn1cnc2ccccc21)Nc1cc(S(=O)(=O)N2CCOCC2)ccc1Cl,-2,13,-13,-2,-5,104
COc1ccc2c(-c3cccnc3)cc(=O)[nH]c2c1,78*,-21,21,3,-4,108
Cc1ccc(C(=O)c2c(C)oc3c2C(=O)C(=O)c2ccccc2-3)cc1,40,40,-40,x,x,118
COc1ccc(S(=O)(=O)N2CCC(C(=O)NC3CCCC3)CC2)cc1OC,x,6,-6,-1,6,83
CCCCC(=O)Nc1ccc(N2CCN(S(C)(=O)=O)CC2)cc1,1,3,-3,-1,12,110
Nc1[nH]c(C(=O)c2ccccc2)c(-c2ccccc2)c1C(=O)NCCc1c[nH]c2ccccc12,x,x,x,4,x,x
